MLL AF4-AF9 inh: inhibitors of AF4 peptide binding to AF9, primary screen, biochemical, AlphaScreen, biotin-AF4 peptide, FLAG-AF9, single point. hit rate 0.47% among 350,000. Protein AF-9 (Homo sapiens), P42568. inhibition, % at 10 µM. AID 651704, 2012;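 active = every replicate reaching a set inhibition limit, whatever the replicate mean, cut at about 25% in these data; inconclusive = mean inhibition reaches that limit but some replicates miss it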;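 also: 0% = plate neutral control median and 100% = total signal loss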
FN deposit inh: inhibitors of fibronectin matrix deposition, primary screen, AH1F cells, Alexa488-fibronectin fluorescence, plate reader; AH1F fibroblasts, overnight; inhibition, % at 12.6 µM; hit rate 0.086% among 350,000; AID 743247, 2014;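 active = mean inhibition across replicates of 30% or more, regardless of how many single replicates reach that level; inconclusive = mean under 30% yet at least half of replicates reach 30%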;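 also: positive control wells lacked labelled fibronectin entirely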
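material = AH1F fibroblast monolayer depositing Alexa488-labelled fibronectin into matrix | amount = 10000 AH1F cells/well | buffer or medium = DMEM plus 2% serum, read in PBS | incubation = 1 h cell adhesion before compound, then overnight fibronectin incubation | detection = fluorescence at 485 nm excitation, 525 nm emission | evaluation = percent inhibition as loss of matrix-bound fibronectin fluorescence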
N-glyco inh: increase of ERlucT glycosylation luciferase signal, primary screen, N-linked glycosylation inhibitor project, D54 ERlucT cells, luminescence, set 2; D54 ERlucT glycosylation luciferase reporter, 24 h; percent of 100 nM tunicamycin response; reporter increase, % at 12.5 µM; hit rate 0.23% among 360,000;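 active = mean luciferase reporter signal, scaled so untreated is 0 and the glycosylation-blocking control 100, at or above a set limit in every replicate; inconclusive = mean reaches the limit but not every replicate does; inactive = mean below the limit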;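 also: luciferase carries N-glycosylation sites so blocking glycosylation raises the light; 0% = median of neutral control wells and 100% = median of 100 nM tunicamycin wells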
RAD54 branch: inhibitors of human RAD54 branch migration, primary screen, biochemical, fluorescence, single point; DNA repair and recombination protein RAD54-like (Homo sapiens), Q92698; RAD54 Holliday junction branch migration, FAM/BHQ fluorescence; inhibition, % at 10.4 µM; hit rate 0.14% among 360,000; AID 602329, 2012;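 active = mean normalized replicate activity at least 40 and at least half of replicates scoring 40 or more; inconclusive = only one of the two criteria met; inactive = mean below 40 and under half of replicates reaching 40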;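 also: 0% = median of neutral control wells and 100% = median of positive control wells; inhibitors cause a drop in the FAM fluorescence signal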
RAD52 inh: RAD52 DNA annealing inhibitors, primary screen, biochemical, FRET, single point, set 2. recombinant RAD52 DNA annealing, FRET fluorescence. inhibition, % at 18.7 µM. hit rate 0.46% among 360,000;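 active = every replicate showing at least 50% inhibition; inconclusive = mean inhibition at least 50% but not in every replicate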
Target sequence (P43351 whole entry, looked up): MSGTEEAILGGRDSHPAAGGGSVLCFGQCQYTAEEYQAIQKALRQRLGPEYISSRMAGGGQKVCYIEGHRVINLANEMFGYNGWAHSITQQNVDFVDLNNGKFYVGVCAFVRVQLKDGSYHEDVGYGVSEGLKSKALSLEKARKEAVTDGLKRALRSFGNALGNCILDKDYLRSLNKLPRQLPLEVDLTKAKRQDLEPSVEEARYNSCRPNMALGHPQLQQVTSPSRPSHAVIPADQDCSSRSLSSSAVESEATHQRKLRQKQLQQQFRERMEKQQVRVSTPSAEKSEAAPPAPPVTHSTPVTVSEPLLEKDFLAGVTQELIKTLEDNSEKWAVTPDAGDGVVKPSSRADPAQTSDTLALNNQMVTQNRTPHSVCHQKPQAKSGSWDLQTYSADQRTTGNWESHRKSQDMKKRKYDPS
Starred values were filed as active, the others as inactive; i = inactive; u = inconclusive; x = no result shown; ! = a repeat was not active. This is a sample that favours compounds with a hit; in the whole collection about 0.92% have one here.

SMILES | MLL AF4-AF9 inh | FN deposit inh | N-glyco inh | RAD54 branch | RAD52 inh
O=C(C[C@H]1CC[C@@H]2[C@H](COC[C@H](O)CN2S(=O)(=O)c2ccccc2)O1)NCc1ccc(-c2ccccc2)cc1 | 11 | -9 | x | -6 | 56*
CC(C)NC(=O)Nc1ccc2c(c1)C(=O)N([C@H](C)CO)C[C@@H](C)[C@@H](CN(C)C(=O)Nc1ccccc1)OCCCC[C@@H](C)O2 | -1 | -9 | x | -3 | 9
Cc1[nH]c2ccccc2c1/C=N/NC(=O)c1cc(-c2ccccc2)n[nH]1 | 2 | -10 | 1 | -2 | -13
CN(C)C(=O)[C@@H]1[C@@H](CO)[C@@H]2Cn3c(ccc(C4=CCCCC4)c3=O)[C@H]1N2CC1CC1 | 1 | x | x | -3 | 5
COc1ccc(CN(C)C[C@H]2OCCCC[C@@H](C)Oc3ccc(NC(=O)Nc4ccccc4)cc3C(=O)N([C@@H](C)CO)C[C@@H]2C)cc1 | x | -1 | x | -8 | x
CCC(=O)N(C)C[C@@H]1Oc2cc(C#CC(C)(C)O)ccc2S(=O)(=O)N([C@H](C)CO)C[C@H]1C | -2 | 0 | x | -9 | 6
Cc1noc(C)c1S(=O)(=O)Nc1ccc2c(c1)C(=O)N([C@@H](C)CO)C[C@H](C)[C@H](CN(C)S(=O)(=O)c1ccc(F)cc1)OCCCC[C@@H](C)O2 | 2 | x | x | -1 | -38
COc1cccc(-c2nn(C)c3sc(C(=O)NCCCN(C)Cc4ccccc4)cc23)c1 | 2 | 15 | 0 | 21 | 12
CCN(CC)c1ccc(/C=C/c2cccc[n+]2C)c(OC)c1 | 10 | -94 | 28* | -333 | i
O=C(CCN1C(=O)/C(=C\c2ccccc2)SC1=S)N1CCCCC1 | 1 | 3 | 56* | 10 | -2
COc1ccc(NC(=O)c2ccc(NC(=O)c3ccncc3)cc2)cc1 | 31* | 2 | -1 | -5 | -5
O=C(/C=C/c1ccccc1)Nc1ccc2c(c1)C(=O)NC2=O | 50* | -11 | -1 | -6 | -4
COc1cc2c(cc1OC)C(c1cccs1)N(C(=S)NC(C)C)CC2 (centres undefined) | 3 | x | 45* | x | -22
CC1CC(C)CN(C(=O)c2cc(-c3ccncc3)nc3ccccc23)C1 (centres undefined) | 1 | 0 | 1 | 4 | -7
C[C@H]1CN([C@@H](C)CO)S(=O)(=O)c2ccc(-c3ccc(C(=O)N(C)C)cc3)cc2O[C@H]1CN(C)C(=O)C1CCCCC1 | 1 | x | x | 8 | -12
COc1cc2c(cc1OC)C(c1ccccc1)N(C(=O)c1cccc(S(C)(=O)=O)c1)CC2 (centres undefined) | -6 | -2 | 67* | x | 2
COc1cccc(-c2ccc3c(c2)[C@H]2[C@H](CCN2C(=O)Nc2ccccc2OC)[C@H](CO)N3C)c1 | -1 | -22 | x | 10 | 51*
C[C@H](CO)N1C[C@H](C)[C@@H](CN(C)C(=O)Nc2ccc(F)cc2)OCCCC[C@H](C)Oc2ccc(NC(=O)Nc3ccc4c(c3)OCO4)cc2C1=O | 49* | x | x | 0 | 7
C[C@H](CO)N1C[C@H](C)[C@H](CN(C)CC2CCOCC2)Oc2cc(C#Cc3ccccc3F)ccc2S1(=O)=O | 4 | x | x | -6 | -43
O=C(NCCCN1CCCCCC1)c1cc2c(=O)oc3ccccc3c2s1 | 3 | -8 | -5 | 26 | 41
Cc1c(C)n(CC(O)CNc2ccccc2)c2ccccc12 (centres undefined) | 26* | 1 | -2 | x | -12
N#Cc1ccc(-c2ccc(C3[C@@H]4CN(Cc5ccccc5F)C[C@H]3N4)cc2)cc1 (some centres undefined) | -1 | 19 | x | x | 84*!
C[C@@H]1CN([C@H](C)CO)S(=O)(=O)c2ccc(C#CCN(C)C)cc2O[C@H]1CN(C)C(=O)C1CC1 | x | -4 | x | x | x
O=C1N[C@H](c2ccccc2)COCc2cnnn2CC[C@H]1Cc1ccc(-c2ccccc2)cc1 | x | 0 | x | x | x
CCN(CC)c1ccc(CNc2ccc3c(c2)ncn3CC)cc1 | 45* | 0 | x | x | 5
SMILES | MLL AF4-AF9 inh | FN deposit inh | N-glyco inh | RAD54 branch | RAD52 inh
Nc1nc(Nc2ccccc2)nc2ccccc12 | x | 7 | -13 | -1 | x
N#Cc1cc2[nH]c3ccccc3c2[n+](-c2ccc([N+](=O)[O-])cc2)c1N | 2 | 1 | 28* | 26 | 15
CC#C[C@]1(O)CC[C@H]2[C@@H]3CCC4=CC(=O)CCC4=C3[C@@H](c3ccc(N(C)C)cc3)C[C@@]21C | 33* | 8 | -4 | 17 | -8
C[C@@H]1CN([C@@H](C)CO)C(=O)Cc2cc(NS(=O)(=O)c3ccc(F)cc3)ccc2O[C@H]1CN(C)C(=O)NC1CCCCC1 | 0 | x | x | -9 | 7
COCCOC(=O)c1c(N)n(CCCN2CCOCC2)c2nc3ccccc3nc12 | -5 | -8 | 4 | x | 4
C[C@@H]1CN([C@@H](C)CO)C(=O)c2cccc(NC(=O)NC3CCCCC3)c2O[C@H]1CN(C)C(=O)NC1CCCCC1 | -2 | x | x | -3 | 7
C[C@@H]1CN([C@H](C)CO)C(=O)c2cc(C3=CCCCC3)cnc2O[C@H]1CN(C)C(=O)c1cccnc1 | -3 | x | x | 5 | 1
CC(=O)Nc1ccc(Nc2ncnc(N)c2[N+](=O)[O-])cc1 | 50* | -10 | -5 | x | -8
O=C(COc1ccccc1[N+](=O)[O-])Nc1ccc(NC(=O)c2cc3ccccc3o2)cc1 | -7 | -20 | -4 | 3 | -21
O=C(C1CCC1)N1CC(=O)N2[C@H](CO)[C@H](c3ccc(C#Cc4cccc(F)c4)cc3)[C@H]2C1 | x | 6 | x | x | -7
C#CCOCCOCCOCCNc1nc(N2CCN(C(=O)Cn3cc(CCO)nn3)CC2)nc(N2CCN(C(=O)[C@H]([C@@H](C)CC)n3cc(CCCCN)nn3)CC2)n1 | -4 | -12 | 5 | 8 | -3
CNC[C@@H]1Oc2ccc(N(C)C)cc2C(=O)N(C)C[C@H]1C | x | -14 | x | x | x
COc1ccc2c3c(n(C)c2c1)[C@H](CO)N(C(=O)CN1CCOCC1)CC31CN(C(C)=O)C1 | 0 | x | x | x | -6
CO[C@@H]1CN(C)C(=O)c2cc(NC(=O)c3ccccc3)ccc2OC[C@@H](C)N(CC2CC2)C[C@H]1C | x | -9 | x | -14 | x
COc1cc(/C=N/N(C)S(=O)(=O)c2ccc(C)cc2)cc([N+](=O)[O-])c1O | 31* | 5 | 2 | -16 | -18
CN1C(=O)/C(=C/c2ccc(OCc3cccc(F)c3)cc2)NC1=S | -3 | 3 | -3 | -9 | -17
COc1cc(/C=C2\SC(=S)N(CCC(=O)N3CCCCC3)C2=O)cc(OC)c1OC | 9 | 10 | 70* | -9 | -18
COc1cc2c(cc1OC)C(c1cccs1)N(C(=O)c1ccncc1)CC2 (centres undefined) | 8 | -4 | u | x | -10
CN(C)c1ccc(CNc2ccc3c(c2)ncn3C(C)(C)C)cc1 | 35* | 1 | -2 | 1 | -14
O=C(CCN1C(=O)/C(=C/c2cccs2)SC1=S)N1CCCCC1 | -2 | 1 | 50* | -7 | -129

Bioassay records from PubChem.
